Test results as given in PMC6718336 (Proteins, 2019).
“And” between values parts separate entries of the source, which are not always exact repeats. Equal values may be shown once.

Assays:
[1] = biological target: Hsp90α (1-236) NTD (Homo sapiens, UniProt P07900); experiment: ITC binding to Hsp90α NTD; conditions: ITC, 298 K; for N: stoichiometry, one-site model
Outline: (§1)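 Human Hsp90α residues 1-236, N-terminal His-tagged, expressed in E. coli Rosetta (DE3), purified by Ni-NTA and size exclusion. ITC in matched 40 mM HEPES-KOH pH 7.4, 100 mM NaCl, 1% DMSO. Protein (503 or 336 μM) titrated into test compound (50.7 or 30.1 μM); nucleotides titrated into protein. One-site fit, mean of two titrations ± SEM.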

[2] = test system: Hsp90α (1-236) NTD; experiment: ITC binding to Hsp90α NTD; set-up: species or system Human; conditions: preference for Hsp90α over Hsp90β from ITC KD
Outline: as §1

[3] = biological target: Hsp90β NTD (Homo sapiens, UniProt P08238); experiment: ITC binding to Hsp90β NTD; conditions: 298 K; for N: stoichiometry, one-site model
Hsp90β NTD, sequence (P08238 1-221 limits assumed): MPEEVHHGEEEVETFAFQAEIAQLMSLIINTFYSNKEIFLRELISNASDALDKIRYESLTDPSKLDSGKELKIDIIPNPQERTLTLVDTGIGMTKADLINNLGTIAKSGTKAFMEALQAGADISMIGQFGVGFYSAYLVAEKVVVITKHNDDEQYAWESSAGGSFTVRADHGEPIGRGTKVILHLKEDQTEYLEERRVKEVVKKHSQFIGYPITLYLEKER
Outline: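 Human Hsp90β NTD, N-terminal His-tagged, expressed in E. coli Rosetta (DE3), purified by Ni-NTA then size exclusion. ITC in matched 40 mM HEPES-KOH pH 7.4, 100 mM NaCl, 1% DMSO. 891 or 885 μM protein was injected into 93.3 or 97.8 μM test compound in the cell. For ATP/ADP, protein was in the cell and nucleotide in the syringe. One-site fit; mean of two titrations ± SEM.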

[4] = biological target: Hsp90α S52A (1-236) (Homo sapiens, UniProt P07900, S52A); experiment: ITC binding to Hsp90α S52A mutant NTD; conditions: for C-values / Kd / TΔS / ΔG / ΔH / N: ITC, 298 K; for N: stoichiometry, one-site model; for fold change in affinity, Hsp90α S52A vs wild type Hsp90α: ratio of ITC KD
Outline: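 Human Hsp90α NTD (1-236) S52A, N-terminal His-tagged, expressed in E. coli Rosetta (DE3), purified by Ni-NTA then size exclusion. ITC in matched 40 mM HEPES-KOH pH 7.4, 100 mM NaCl, 1% DMSO. 255 or 393 μM protein was injected into 33.0 or 41.8 μM test compound. Wild type was run alike: 503 or 336 μM into 50.7 or 30.1 μM. One-site fit; mean of two titrations ± SEM.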

[5] = test system: Hsp90β; conditions: competition binding assays; cited from earlier work

| SMILES | C-values [1] | Kd [1] | TΔS [1] | ΔG [1] | ΔH [1] | N [1] | α/β selectivity, KD (ITC) [2] | C-values [3] | Kd [3] | TΔS [3] | ΔG [3] | ΔH [3] | N [3] | C-values [4] | Kd [4] | TΔS [4] | ΔG [4] | ΔH [4] | N [4] | fold change in affinity, Hsp90α S52A vs wild type Hsp90α [4] | also measured |
| --- | --- | --- | --- | --- | --- | --- | --- | --- | --- | --- | --- | --- | --- | --- | --- | --- | --- | --- | --- | --- | --- |
| Nc1ncnc2c1ncn2[C@@H]1O[C@H](COP(=O)(O)OP(=O)(O)O)[C@@H](O)[C@H]1O [ADP] | 8.40 – 11.1 | 8.6 µM and 8.59 µM | -13.0 ± 0.28 kcal/mol | -6.90 ± 0.00 kcal/mol | -19.9 ± 0.28 kcal/mol | 0.752 ± 0.014 | 1.4 ± 0.2 fold | 6.74 – 14.1 | 12.4 ± 1.77 µM | -12.9 ± 0.99 kcal/mol | -6.75 ± 0.07 kcal/mol | -19.7 ± 0.92 kcal/mol | 0.813 ± 0.042 | 16.7 – 18.2 | 9.06 ± 0.93 µM | -13.0 ± 0.21 kcal/mol | -6.85 ± 0.07 kcal/mol | -19.8 ± 0.14 kcal/mol | 0.756 ± 0.100 | 1.05 ± 0.11 fold | – |
| Nc1ncnc2c1ncn2[C@@H]1O[C@H](COP(=O)(O)OP(=O)(O)OP(=O)(O)O)[C@@H](O)[C@H]1O [ATP] | 1.13 – 1.44 | 209 ± 21.9 µM | -12.0 ± 1.84 kcal/mol | -5.05 ± 0.07 kcal/mol | -17.1 ± 1.77 kcal/mol | 0.691 ± 0.066 | 1.3 ± 0.2 fold | 1.00 – 1.19 | 281 ± 39.6 µM | -12.3 ± 2.55 kcal/mol | -4.90 ± 0.14 kcal/mol | -17.2 ± 2.40 kcal/mol | 0.707 ± 0.112 | 1.26 – 1.29 | 239 ± 0.71 µM | -12.7 ± 0.85 kcal/mol | -4.95 ± 0.07 kcal/mol | -17.7 ± 0.78 kcal/mol | 0.592 ± 0.026 | 1.14 ± 0.12 fold | – |
| CC(C)c1cc(C(=O)N2Cc3ccccc3C2)c(O)c2cnoc12 [KUNB31] | – | – | – | – | – | – | – | – | – | – | – | – | – | – | – | – | – | – | – | – | preference for Hsp90β over Hsp90α [5]: 50 fold |
